Shown are actives, neighbours in structure and some others; about 3.7% of the full set was active somewhere.
hERG rescue – shields human hERG channel from block by proarrhythmic agents; Q12809; CHO-hERG, FluxOR thallium flux, dofetilide IC70 present; activation (rescue from dofetilide block), less the hit threshold, % at 10 µM; 0.51% of 310,000 active; AID 1511;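 active = activation above the mean of controls blocked by dofetilide plus 5 SD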;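 note: thallium influx through hERG after potassium depolarization seen as dye fluorescence rise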
KCNK3 block – human KCNK3 channel inhibition, primary screen; O14649; CHO-KCNK3 thallium flux, FluxOR fluorescence; stronger effect = lower value; B-score at 10 µM; 0.84% of 340,000 active;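 active = B-score under library mean minus 4 SD, starting fluorescence ratio at most library mean plus 5 SD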;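 note: more negative B-score means stronger inhibition of thallium flux through KCNK3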
Target sequence (O14649 whole entry, looked up): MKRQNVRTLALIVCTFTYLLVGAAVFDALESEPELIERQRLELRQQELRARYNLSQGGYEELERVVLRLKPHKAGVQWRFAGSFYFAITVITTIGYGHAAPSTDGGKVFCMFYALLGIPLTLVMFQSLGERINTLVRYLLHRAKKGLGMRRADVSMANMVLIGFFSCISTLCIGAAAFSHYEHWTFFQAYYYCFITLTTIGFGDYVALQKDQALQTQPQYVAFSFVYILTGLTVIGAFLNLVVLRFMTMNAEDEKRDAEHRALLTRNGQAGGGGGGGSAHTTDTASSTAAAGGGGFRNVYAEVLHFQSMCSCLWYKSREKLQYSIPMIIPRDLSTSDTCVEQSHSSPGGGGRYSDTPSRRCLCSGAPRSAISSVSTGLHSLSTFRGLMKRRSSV
KCNQ1 block – human KCNQ1 channel inhibition | B-score at 10 µM | 1.3% of 310,000 active | AID 2642 | CHO-K1 KCNQ1, FluxOR thallium flux fluorescence; stronger effect = higher value;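 active = compounds whose thallium flux B-score, printed positive for inhibition, exceeds three library SD while starting fluorescence stays within three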;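 note: channel opened by potassium depolarization with thallium stimulus after 20 min compound exposure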
KCNK9 inh – human KCNK9 channel inhibition | HEK293 KCNK9, FluxOR thallium flux fluorescence; stronger effect = lower value | B-score at 10 µM | 1.2% of 310,000 active | AID 488922;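 active = ratio B-score over 3 SD below the library mean, with starting fluorescence within 5 SD of its mean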;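 note: negative B-score means less thallium flux so channel inhibition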
Kir21 inh – blocks the mouse Kir2.1 inward-rectifier potassium channel; AID 1672; HEK293-Kir2.1, FluxOR thallium flux fluorescence; stronger effect = lower value; 0.85% of 310,000 active; B-score at 10 µM;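 active = fluorescence ratio B-score at or below minus 3 SD of library scores, with starting-brightness B-score within 2 SD, cut at about -4.2 in these data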;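 note: channel flux triggered by added potassium and thallium sulfate stimulus; B-score of peak minus minimum fluorescence over baseline after thallium stimulus; more negative B-score means stronger Kir2.1 block with less thallium influx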
KCNQ1 pot – potentiates or activates the human KCNQ1 potassium channel. P51787. CHO-K1 KCNQ1, thallium flux FluxOR fluorescence; stronger effect = higher value. B-score at 10 µM. 0.35% of 310,000 active. AID 2648;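 active = fluorescence ratio B-score, a plate-corrected score, at least three library SD, with initial intensity B-score within 5 SD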
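assay system = CHO-K1 cells stably expressing KCNQ1 | medium = assay buffer, equal DMSO in all wells | timing = 37 °C overnight plating, 90-min dark dye load, 20-min compound pretreatment | measured by = kinetic FluxOR thallium fluorescence, 10-s 1-Hz baseline, 110-s post-stimulus read | measure = fluorescence change relative to baseline, converted to B score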
Active calls of the source: *.

`CCCN(Cc1ccccc1)C(=S)NC(=O)c1ccccc1[N+](=O)[O-]` gave hERG rescue 29*, KCNK3 block inactive, KCNQ1 block inactive, KCNK9 inh inactive, Kir21 inh -0.78 and KCNQ1 pot inactive.
For CC(CCc1ccccc1)NC(=O)Cc1ccccc1 (configuration not stated) the results were hERG rescue -8, KCNK3 block inactive, KCNQ1 block inactive, KCNK9 inh inactive, Kir21 inh -1.9 and KCNQ1 pot inactive.
NC(=NC(=O)c1cccc(C(F)(F)F)c1)c1ccc(C(F)(F)F)cn1 was read as hERG rescue -10, KCNK3 block inactive, KCNQ1 block inactive, KCNK9 inh -7*, Kir21 inh -0.34 and KCNQ1 pot inactive.
For CC(C)c1nc2sc3ccccc3c(=O)c2c(=O)n1Cc1ccccc1 the results were hERG rescue -3, KCNK3 block inactive, KCNQ1 block 6*, KCNK9 inh inactive, Kir21 inh -0.72 and KCNQ1 pot inactive.
For CCOC(=O)C1CCN(C(=O)c2ccc(NS(=O)(=O)c3ccc4[nH]c(=O)[nH]c4c3)cc2)CC1 the results were KCNK3 block inactive.
`Oc1cccc(C(O)CNCc2ccc(-c3ccccc3)cc2)c1` (configuration not stated) gave hERG rescue -13, KCNK3 block inactive, KCNQ1 block inactive, KCNK9 inh inactive, Kir21 inh -7.8* and KCNQ1 pot inactive.
COc1ccc(-n2cc(-c3ccccc3)[n+]3c2CCCCC3)cc1 was read as hERG rescue -17, KCNK3 block inactive, KCNQ1 block inactive, KCNK9 inh inactive, Kir21 inh -0.26 and KCNQ1 pot inactive.
`CC(C)(C)c1csc(N/N=C/c2cccnc2)n1` gave hERG rescue -20, KCNK3 block inactive, KCNQ1 block inactive, KCNK9 inh inactive, Kir21 inh -0.71 and KCNQ1 pot inactive.
For CCc1ccc(NC(=O)CCc2nc3ccccc3[nH]2)cc1 the results were hERG rescue -11, KCNK3 block inactive, KCNQ1 block inactive, KCNK9 inh inactive, Kir21 inh 0.36 and KCNQ1 pot inactive.
`CCCCCNCC(=O)Nc1cccc(C(=O)Nc2cccc(C(F)(F)F)c2)c1` gave hERG rescue -28, KCNK3 block inactive, KCNQ1 block 6*, KCNK9 inh inactive, Kir21 inh 0.01 and KCNQ1 pot inactive.
CCN(CC)S(=O)(=O)c1ccc(N(C)C)c(NC(=O)C2CCCC2)c1 was read as hERG rescue -9, KCNK3 block inactive, KCNQ1 block inactive, KCNK9 inh inactive, Kir21 inh -2.2 and KCNQ1 pot inactive.
`O=C(Oc1ccc(C(=S)N2CCOCC2)cc1)c1ccccc1[N+](=O)[O-]` gave hERG rescue -6, KCNK3 block inactive, KCNQ1 block inactive, KCNK9 inh inactive, Kir21 inh -0.01 and KCNQ1 pot inactive.
`O=C1CCN(S(=O)(=O)c2cccs2)c2ccc(C(F)(F)F)cc2N1` gave hERG rescue 2, KCNK3 block inactive, KCNQ1 block inactive, KCNK9 inh inactive, Kir21 inh 0.81 and KCNQ1 pot inactive.
For CCOc1ccc(/C=N/n2c(C)nnc2C)cc1OC the results were hERG rescue -6, KCNK3 block inactive, KCNQ1 block inactive, KCNK9 inh inactive, Kir21 inh 0.62 and KCNQ1 pot inactive.
`O=C(COc1cccc(Br)c1)Nc1ccc(N2CCOCC2)cc1N1CCOCC1` gave KCNK3 block inactive.
For CC(C)Cc1ccc(C(C)C(=O)Nc2ccc(O)cc2)cc1 (configuration not stated) the results were hERG rescue -11, KCNK3 block inactive, KCNQ1 block inactive, KCNK9 inh inactive, Kir21 inh -0.47 and KCNQ1 pot 10*.
`C=CCNCCOc1ccc(C(C)(C)c2ccccc2)cc1` gave hERG rescue -8, KCNK3 block inactive, KCNQ1 block inactive, KCNK9 inh inactive, Kir21 inh -12* and KCNQ1 pot inactive.
CC(C)(C)NC(=O)COc1ccc(-c2ccccc2)cc1 was read as hERG rescue -18, KCNK3 block inactive, KCNQ1 block inactive, KCNK9 inh -7.7*, Kir21 inh 0.23 and KCNQ1 pot inactive.
Screening COC(=O)c1cc(NC(=O)c2cccc(C(F)(F)F)c2)c(=O)oc1C/C=N/OCc1cccc(Cl)c1Cl returned hERG rescue -12, KCNK3 block -11*, KCNQ1 block inactive, KCNK9 inh inactive, Kir21 inh 1.1 and KCNQ1 pot inactive.
S=C(Nc1cccc(Cl)c1)NC1CC2CCCC(C1)N2C1CCCC1 (configuration not stated) was read as hERG rescue -12, KCNK3 block inactive, KCNQ1 block inactive, KCNK9 inh inactive, Kir21 inh -0.37 and KCNQ1 pot inactive.
`Brc1cccc(CNCc2cccs2)c1` gave hERG rescue -5, KCNK3 block inactive, KCNQ1 block inactive, KCNK9 inh inactive, Kir21 inh -0.5 and KCNQ1 pot inactive.
CCCOc1ccc(NC(=O)CC2C(=O)N(Cc3ccccc3)C(=S)N2Cc2cccs2)cc1 (configuration not stated) was read as hERG rescue -15, KCNK3 block inactive, KCNQ1 block 6*, KCNK9 inh inactive, Kir21 inh -0.38 and KCNQ1 pot inactive.
For c1ccc(COc2ccc(OCCCN3CCCC3)cc2)cc1 the results were hERG rescue -10, KCNK3 block inactive, KCNQ1 block inactive, KCNK9 inh inactive, Kir21 inh -0.62 and KCNQ1 pot inactive.
COc1ccc(N(CC(=O)N2CCN(Cc3ccccc3)CC2)S(C)(=O)=O)cc1OC was read as hERG rescue 9.3*, KCNK3 block inactive, KCNQ1 block inactive, KCNK9 inh inactive, Kir21 inh -0.01 and KCNQ1 pot inactive.
Screening COc1ccc(CNCCC(c2ccc(OC(C)C)cc2)c2ccccc2OC)cc1 (configuration not stated) returned hERG rescue -20, KCNK3 block inactive, KCNQ1 block 9*, KCNK9 inh inactive, Kir21 inh -7.4* and KCNQ1 pot inactive.
`CCC(C)c1ccccc1NC(=O)c1[nH]c(C)c(C(C)=O)c1C` (configuration not stated) gave hERG rescue 5.8*, KCNK3 block inactive, KCNQ1 block inactive, KCNK9 inh inactive, Kir21 inh -0.68 and KCNQ1 pot inactive.
`COc1cc(/C=N/O)cc(Br)c1OCC(=O)NCc1ccccc1` gave hERG rescue -7, KCNK3 block inactive, KCNQ1 block inactive, KCNK9 inh inactive, Kir21 inh -6* and KCNQ1 pot inactive.
For CCOc1cccc2cc(-c3cn4cc(C)ccc4n3)c(=O)oc12 the results were hERG rescue 10*, KCNK3 block inactive, KCNQ1 block inactive, KCNK9 inh inactive, Kir21 inh -1.2 and KCNQ1 pot inactive.
Screening CCn1ncc(C2=NOC(C(=O)Nc3cc(OC)c(Cl)cc3OC)C2)c1C (configuration not stated) returned hERG rescue -8, KCNK3 block inactive, KCNQ1 block inactive, KCNK9 inh inactive, Kir21 inh -0.6 and KCNQ1 pot inactive.

Screening data deposited in PubChem by Johns Hopkins Ion Channel Center.
